Results: article PMC4353699 (Journal of medicinal chemistry, 2014)

Columns and labels:
[1] = Metabolic stability in human liver microsomes; format: in vitro ADME; conditions: without NADPH
Caco-2 cells = experiment: Caco-2 permeability assay; conditions: Caco-2, apical to basolateral, 10 μM
MRSA (USA300) = experiment: Time-kill assay; format: cell-based, Staphylococcus aureus; conditions: for bactericidal effect in time-kill assay / time to eliminate MRSA (CFU to zero): 3.0 × MIC
[2] = test system: 18 different strains of MRSA and VRSA; experiment: MIC, summary over the strain panel; format: cell-based, Staphylococcus aureus
How it was run: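 Panel of 18 clinical isolates of MRSA and VRSA, with MRSA strains supplied by the NARSA repository. It includes linezolid-resistant MRSA NRS119 and multidrug-resistant VRSA, USA100, USA200 and USA500. MIC is the minimum concentration of test compound that inhibits bacterial growth.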

in vitro = conditions: human, Caco-2

SMILES	bactericidal effect in time-kill assay (MRSA (USA300))	time to eliminate MRSA (CFU to zero) (MRSA (USA300))	other results
CCCCc1ccc(-c2nc(C)c(/C(C)=N/NC(=N)N)s2)cc1 [1a]	bactericidal	within two hours	metabolism on removing the cofactor NADPH [1]: significantly reduced; Papp, A to B direction (Caco-2 cells): very limited permeability; concentration inhibiting growth (MIC), range over MRSA strains [2]: 1.4 to 5.5 µg/mL
C/C(=N\NC(=N)N)c1sc(-c2ccc(C3CCCCC3)cc2)nc1C [compound 8, 2-{1-[2-(4-Cyclohexylphenyl)-4-methylthiazol-5-yl]ethylidene}hydrazinecarboximidamide]	bactericidal	six hours	
CN[C@H](CC(C)C)C(=O)N[C@H]1C(=O)N[C@@H](CC(N)=O)C(=O)N[C@H]2C(=O)N[C@H]3C(=O)N[C@H](C(=O)N[C@H](C(=O)O)c4cc(O)cc(O)c4-c4cc3ccc4O)[C@H](O)c3ccc(c(Cl)c3)Oc3cc2cc(c3O[C@@H]2O[C@H](CO)[C@@H](O)[C@H](O)[C@H]2O[C@H]2C[C@](C)(N)[C@H](O)[C@H](C)O2)Oc2ccc(cc2Cl)[C@H]1O [VAN, vancomycin, reference compound]			reduction of CFU by 3-log10 (MRSA (USA300); within a 12-hour window): not able to reduce the number of CFU by 3-log10
CCCCCc1ccc(-c2nc(C)c(/C(C)=N/NC(=N)N)s2)cc1 [1d]	bactericidal	within two hours	
CNC(=C[N+](=O)[O-])NCCSCc1ccc(CN(C)C)o1 [ranitidine]			Papp A→B at 2 h, 10 µM (in vitro): 0.2 ×10⁻⁶ cm/s
